Reference: PubChem BioAssay
A number with no mark means an inactive call. Inconclusive results are not listed. The source made the active and inactive calls.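 Rule for the calls, unless noted: active = inhibition over a set limit, the all-compound mean plus 3 SD, in both replicate runs; inconclusive = over that limit in just one replicate run; inactive = at or under that limit in both runs.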

Assays:
[1] = OD615 S. cerevisiae growth inhibition, permissive medium, pilot counter-assay, permissive growth control for S. cerevisiae lifespan shortening project (AID 705;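 active = growth inhibition above 25% in both replicates, a cutoff set 3 SD above the mean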); conditions: OD615, 24 h, at 10 µM, hits give high values
Outline: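 Material: engineered DeaD yeast; compound dosing: one dose 10 µM, DMSO 0.25% final; measure: yeast growth inhibition indicated by reduced 24 h OD615; detection: OD615 turbidity read; incubation: cells pre-grown 4 h, then 24 h compound exposure, 30 °C humidified; medium: permissive synthetic complete medium with raffinose and galactose carbon sources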

[2] = Restrictive medium S. cerevisiae growth inhibition, OD615, pilot screen of yeast lifespan reduction project, restrictive growth control (AID 706;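 active = growth inhibition above a set limit, 3 SD over mean compound inhibition, in both replicates, cut at about 43% in these data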;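 note: modified DeaD lifespan yeast strain shifted to restrictive glucose medium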); conditions: OD615, 48 h, at 10 µM, hits give high values
Outline: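 material = engineered S. cerevisiae DeaD strain | medium = glucose-based CSMM-D restrictive medium | times = 4 h pre-incubation, 48 h exposure at 30 °C | technique = OD615 absorbance reading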

[3] = viability gain of MRP-1-high H69AR cells under doxorubicin, pilot screen, MRP-1 activator project, CellTiter-Glo, duplicate (AID 807;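 active = viability increase at or above a cutoff of the median across tested compounds plus 3 SD, cut at about 8.5% in these data, passing the limit was not always enough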;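 note: compound pretreatment 18-22 h then 72 h combined with doxorubicin; 0% = doxorubicin alone and 100% = vehicle without doxorubicin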); conditions: H69AR viability with doxorubicin, CellTiter-Glo luminescence; at 10 µM; hits give high values
[4] = growth suppression of beta-catenin knockout HCT116, pilot screen, human colon tumor cells (AID 823;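 active = cell viability at or below a set limit in both duplicate runs, the limit being the all-compound median minus 4 SD, cut at about 23% in these data, passing the limit was not always enough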;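 note: 0% = wells killed by 20 µM Hyamine and 100% = untreated DMSO cell wells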); conditions: CellTiter-Glo, 60 h, at 10 µM, hits give low values
[5] = growth suppression of PTEN-deleted HCT116, pilot screen, cell-based, HCT116 clonal line, CellTiter-Glo (AID 824;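 active = viability at or below 27.92% in each of two runs, the all-compound median minus 4 SD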;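 note: 0% = 20 µM Hyamine control and 100% = vehicle cell control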); conditions: 60 h, at 10 µM, hits give low values
[6] = inhibitors of the yeast RAM network, pilot screen, dse1pr::URA3 reporter, 5-FOA selection (AID 869);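 note: 0% = DMSO wells with no growth and 100% = 10 µM 1-NA-PP1 with full growth; RAM network block rescues cells from 5-FOA so hits raise OD615 growth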; conditions: S. cerevisiae dse1pr::URA3 5-FOA growth, OD615, 2 d; at 10 µM; hits give high values; strain carries analog-sensitive mutant Cbk1 kinase
[7] = RAM signaling pathway blockade in yeast – S. cerevisiae, Pdr1DBD-CYC8 efflux-inhibited sensitized strain, primary screen (AID 1298;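 active = RAM network inhibition above 8.4% in each of two replicates, 3 SD over the compound average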;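 note: 0% = DMSO untreated cells without growth and 100% = 10 µM 1-NA-PP1 full growth; higher means more yeast growth rescued from 5-FOA killing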); conditions: S. cerevisiae cbk1-as DSE1-URA3 strain, 5-FOA growth OD615, 2 d; at 50 µM; hits give high values

Compound | growth inhibition [1] [%] | growth inhibition [2] [%] | viability increase [3] [%] | viability [4] | viability [5] | inhibition [6] [%] | RAM network inhibition [7] [%]
CCN1CCN(S(=O)(=O)c2ccc3[nH]c(=O)oc3c2)CC1 | -9.66 | -6.6 | -0.48 | 104% | 107% | 1.5 | 4.74
O=C(Cn1ncc2c1-c1ccccc1OC2)N1CCN(Cc2ccc3c(c2)OCO3)CC1 | -1.44 | 10.4 | -3.39 | 84.7% | 90.2% | 1.9 | 2.06
Brc1ccc(-c2nc(-c3ccccn3)no2)o1 | 0.205 | 13 | -4.55 | 73.8% | 67.5% | 2.41 | 2.05
Cc1noc(C(=O)N2CCN(c3ccc(F)cc3)CC2)c1Cl | -12.6 | -16.4 | 1.26 | 105% | 101% | 2.11 | 9.11
CCCCn1c(CNC(=O)C(C)(C)C)nc2ccccc21 | -11.1 | -12 | -1.15 | 98% | 98.9% | 0.25 | 5.15
Cc1cccc(NC(=O)Nc2ccc(C#N)cc2)n1 | -15.2 | -6.73 | -5.92 | 18.1% (active) | 17.4% (active) | -0.505 | 3.51
COCCNC(=O)CN1CCOc2ccccc21 | -22.5 | 14.5 | -4.65 | 94.6% | 102% | 0.98 | 3.11
CC(C)(C)NCCCCOc1ccc(F)cc1 | 0.455 | -1.1 | 0.34 | 99.3% | 101% | 1.71 | 1.66
O=C1CCCN1CC(CN1CCOCC1)Sc1nnnn1-c1ccccc1 (configuration not stated) | -0.73 | 7.22 | -3.37 | 100% | 105% | 1.56 | 5.8
Cc1ccc(N2CN=c3s/c(=C\c4ccccn4)c(=O)n3C2)cc1 | -7.53 | 1.19 | -2.37 | 86.8% | 98.7% | -0.31 | 3.39
O=C(CSc1nccc2ccccc12)N1CCN(c2ccccn2)CC1 | -3.48 | 8.46 | -2.78 | 97.5% | 99.8% | 0.295 | -0.26
O=C(COc1ccccc1)Nc1nnc(-c2ccc(Cl)s2)o1 | -2.75 | 8.75 | -1.36 | 109% | 100% | 2.67 | 1.52
COc1ccc2oc(-c3ccccc3)c(C(=O)N3CCOCC3)c2c1 | 2.58 | -8.54 | -3.95 | 94.3% | 90% | 1.52 | 5.28
CC1CCc2nn(CC(=O)Nc3c(F)cc(F)cc3Br)cc2C1 (configuration not stated) | -5.22 | -6.17 | 2.17 | 102% | 90.3% | 1.84 | 1.57
Brc1ccc(-c2nnc(-c3ccccc3Br)o2)cc1 | 0.385 | -1.09 | -1.12 | 87.9% | 79.2% | 2.09 | 11.3
COCCN1C(=O)c2ccccc2C(C(=O)N2CCN(c3ccccn3)CC2)C1c1ccc(F)cc1 (configuration not stated) | 1.72 | -22.7 | -4.12 | 92.2% | 90.4% | 0.335 | 8.63
Cn1c(Cn2c(=O)sc3ccccc32)nnc1SCc1cccc(F)c1 | -7.92 | 2.12 | -0.5 | 71.1% | 69.7% | 3.43 | 7.87
CCCc1nc2c(o1)CC(CC(C)SCC)CC2=O (configuration not stated) | -7.34 | -1.98 | -0.4 | 101% | 98.8% | 1.36 | 5.75

Compound | growth inhibition [1] [%] | growth inhibition [2] [%] | viability increase [3] [%] | viability [4] | viability [5] | inhibition [6] [%] | RAM network inhibition [7] [%]
CCN1CCN(C(=O)Nc2ccc(Cc3ccc(NC(=O)N4CCN(CC)CC4)cc3)cc2)CC1 | -9.89 | -9.14 | -2.42 | 78.3% | 86.7% | 1.72 | 2.65
CCN(c1ccccc1)S(=O)(=O)c1ccc(N)cc1 | -4.66 | -1.86 | -1.02 | 94.5% | 98.1% | 2.56 | 2.68
O=C(Nc1ccccc1)N1CCN2C(=O)c3ccccc3C12c1ccccc1 (configuration not stated) | -7.51 | -1.31 | -2.35 | 89.9% | 89.5% | 1.29 | 2.89
COc1ccccc1C(=O)N1CCN(c2cccc(Cl)c2)CC1 | -9.06 | -12.8 | -4.63 | 15.4% (active) | 20% (active) | 2.75 | 2.22
COC(=O)C1C(C(C)C)N(c2ccccc2)OC1(C)O (configuration not stated) | -11.8 | -7.98 | -4.25 | 103% | 96.9% | 0.93 | 1.66
CCN(CC)CCN=C1CCCc2ccccc2N1 | -1.96 | 5.53 | -2.11 | 86.9% | 87% | 2.3 | 0.67
O=C(O)CC(C(=O)NC1CCCCC1)C1CCCO1 (configuration not stated) | -1.02 | -15.1 | -1.68 | 98.3% | 102% | 0.36 | 1.76
O=C1Nc2cc(Cl)cnc2N2CCCC12 (configuration not stated) | -2.57 | 8.33 | -0.67 | 97.7% | 101% | 0.905 | 0
CCOC(=O)Cn1c(=O)oc2cc(S(=O)(=O)NCC3CCCO3)ccc21 (configuration not stated) | -10.1 | -10.7 | -1.7 | 99.8% | 103% | 0.325 | 2.41
COc1ccc(NC(=O)C2CCN(S(=O)(=O)c3ccc(OC)c(OC)c3)CC2)c(OC)c1 | -1.19 | 4.12 | -0.83 | 94.7% | 88.6% | 1 | 1.41
CC1CCN(CC(O)COc2ccc(F)cc2)CC1 (configuration not stated) | -19.2 | -16.5 | -0.7 | 96.4% | 99.5% | 0.515 | 2.56
O=C(Nc1ccc(Br)cc1F)C1CCN(c2nnc(-n3cccc3)s2)CC1 | 2.32 | -4.69 | 0.53 | 97.8% | 99.8% | 3.21 | 0.36
COCCOC(=O)C1=C(C)NC(=O)NC1C1CC=CCC1 (configuration not stated) | -6.74 | -6.73 | 0.63 | 91.5% | 101% | 1.45 | 5.08
COc1ccc(-c2nnc(SCC(=O)NC3CCCCC3)o2)cc1OC | -3.22 | 1.43 | -2.07 | 98.5% | 98.4% | 1.34 | 2.65
CN(C)c1ccc(C2C3C(=O)NC(=O)C3ON2c2ccc(Cl)cc2)cc1 (configuration not stated) | -0.19 | 2.37 | -0.83 | 102% | 98.6% | 0.735 | 4.07
COc1ccc(C(c2sc3ncnn3c2O)N2CC(C)OC(C)C2)cc1OC (configuration not stated) | 0.335 | -6.37 | -1 | 102% | 87.3% | 0.55 | 0.12
Cc1c(C(=O)N2CCCc3ccccc32)sc2nc(-c3ccccc3)cn12 | -8.77 | 0.195 | -2.82 | 65.9% | 68.4% | 2.46 | 5.58
OCCCc1nc2n(n1)C(c1cccs1)C=C(c1ccccc1)N2 (configuration not stated) | -17.7 | -5.79 | -4.73 | 83.6% | 84.7% | 3.25 | 3.92
